{"source": "ChEMBL document CHEMBL4689842", "about": "“EUbOPEN Chemogenomics Library wave 1” (2021)", "key": {"[1]": {"system": "Fibroblast", "experiment": "Incucyte cell viability with human fibroblast; further: filed as whole numbers so only -1 and 0 and 1 occur", "format": "toxicity, cell-based", "conditions": "10 µM, compound concentration 10 uM"}, "[2]": {"system": "HEK-293T", "experiment": "Multiplex assay against HEK293T;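 on Population Tubulin-Different-Phenotype (%): share of the cells with healthy nuclei that show this phenotype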", "format": "toxicity, cell-based", "conditions": "human", "method_in_brief": "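Four dyes were applied at seeding to live cells: Hoechst33342, BioTracker Green Microtubule Cytoskeleton Dye, MitoTracker Red and Annexin V Alexa Fluor 680. Imaging after compound addition used a CQ1 microscope at 37°C and 5% CO2. CellPathfinder machine-learning gating then sorted cells into Hoechst high-intensity objects or normal cells, normal cells into healthy, pyknosed or fragmented nuclei, and pyknosed cells into mitotic or apoptotic, with tubulin, mitochondrial-mass and membrane-permeability phenotypes given as per cents of healthy-nucleus cells.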"}, "[3]": {"conditions": "12 h, 1 µM, compound concentration 1 uM, replicate 1"}, "[4]": {"conditions": "12 h, 1 µM, compound concentration 1 uM, replicate 2"}, "[5]": {"conditions": "12 h, 10 µM, compound concentration 10 uM, replicate 1"}, "[6]": {"conditions": "12 h, 10 µM, compound concentration 10 uM, replicate 2"}, "[7]": {"conditions": "24 h, 1 µM, compound concentration 1 uM, replicate 1"}, "[8]": {"conditions": "24 h, 1 µM, compound concentration 1 uM, replicate 2"}, "[9]": {"conditions": "24 h, 10 µM, compound concentration 10 uM, replicate 1"}, "[10]": {"conditions": "24 h, 10 µM, compound concentration 10 uM, replicate 2"}, "[11]": {"conditions": "48 h, 10 µM, compound concentration 10 uM, replicate 1"}, "[12]": {"conditions": "48 h, 10 µM, compound concentration 10 uM, replicate 2"}}, "note": "Where “and” joins values, the source holds several entries; their conditions need not be identical. Equal entries are not always repeated."}
{"molecule": "c1ccc(-c2oc3ncnc(NC[C@@H]4CCCO4)c3c2-c2ccccc2)cc1", "values": [{"measurement": "Growth Rate", "setting": "[1]; 0 h, replicate number 2, timepoint 0 hours", "value": 1}, {"measurement": "Growth Rate", "setting": "[1]; 6 h, replicate number 1, timepoint 6 hours", "value": 0}, {"measurement": "Growth Rate", "setting": "[1]; 12 h, replicate number 1, timepoint 12 hours", "value": 0}, {"measurement": "Growth Rate", "setting": "[1]; 18 h, replicate number 1, timepoint 18 hours", "value": 0}, {"measurement": "Growth Rate", "setting": "[1]; 24 h, replicate number 1, timepoint 24 hours", "value": 0}, {"measurement": "Population Apoptotic (%)", "setting": "[2]; [3]", "value": 20, "unit": "%"}, {"measurement": "Population Fragmented Nuclei (%)", "setting": "[2]; [3]", "value": "13% and 15%"}, {"measurement": "Population Healthy Nuclei (%)", "setting": "[2]; [3]", "value": "57% and 66%"}, {"measurement": "Population Hoechst High Intensity Objects (%)", "setting": "[2]; [3]", "value": "11% and 13%"}, {"measurement": "Population Mitotic Cells (%)", "setting": "[2]; [3]", "value": 79, "unit": "%"}, {"measurement": "Population Normal (%)", "setting": "[2]; [3]", "value": "88% and 86%"}, {"measurement": "Population Pyknosed Nuclei (%)", "setting": "[2]; [3]", "value": "28% and 17%"}, {"measurement": "Total Cell Count", "setting": "[2]; [3]", "value": "692 and 563"}, {"measurement": "Population Healthy Nuclei (%)", "setting": "[2]; [4]", "value": "74% and 83%"}, {"measurement": "Population Hoechst High Intensity Objects (%)", "setting": "[2]; [4]", "value": "2% and 1%"}, {"measurement": "Population Mitotic Cells (%)", "setting": "[2]; [4]", "value": "86% and 97%"}, {"measurement": "Population Normal (%)", "setting": "[2]; [4]", "value": "97% and 98%"}, {"measurement": "Total Cell Count", "setting": "[2]; [4]", "value": "938 and 1825"}, {"measurement": "Population Apoptotic (%)", "setting": "[2]; [5]", "value": 72, "unit": "%"}, {"measurement": "Population Fragmented Nuclei (%)", "setting": "[2]; [5]", "value": 14, "unit": "%"}, {"measurement": "Population Healthy Nuclei (%)", "setting": "[2]; [5]", "value": 25, "unit": "%"}, {"measurement": "Population Hoechst High Intensity Objects (%)", "setting": "[2]; [5]", "value": 17, "unit": "%"}, {"measurement": "Population Membrane Permeable-Phenotype (%)", "setting": "[2]; [5]", "value": 3, "unit": "%"}, {"measurement": "Population Mitochondria Different-Phenotype (%)", "setting": "[2]; [5]", "value": 98, "unit": "%"}, {"measurement": "Population Mitotic Cells (%)", "setting": "[2]; [5]", "value": 27, "unit": "%"}, {"measurement": "Population Normal (%)", "setting": "[2]; [5]", "value": 82, "unit": "%"}, {"measurement": "Population Pyknosed Nuclei (%)", "setting": "[2]; [5]", "value": 59, "unit": "%"}, {"measurement": "Population Tubulin-Different-Phenotype (%)", "setting": "[2]; [5]", "value": 98, "unit": "%"}, {"measurement": "Total Cell Count", "setting": "[2]; [5]", "value": 263}, {"measurement": "Population Apoptotic (%)", "setting": "[2]; [6]", "value": 43, "unit": "%"}, {"measurement": "Population Fragmented Nuclei (%)", "setting": "[2]; [6]", "value": 4, "unit": "%"}, {"measurement": "Population Healthy Nuclei (%)", "setting": "[2]; [6]", "value": 31, "unit": "%"}, {"measurement": "Population Hoechst High Intensity Objects (%)", "setting": "[2]; [6]", "value": 7, "unit": "%"}, {"measurement": "Population Membrane Permeable-Phenotype (%)", "setting": "[2]; [6]", "value": 17, "unit": "%"}, {"measurement": "Population Mitochondria Different-Phenotype (%)", "setting": "[2]; [6]", "value": 71, "unit": "%"}, {"measurement": "Population Mitotic Cells (%)", "setting": "[2]; [6]", "value": 56, "unit": "%"}, {"measurement": "Population Normal (%)", "setting": "[2]; [6]", "value": 92, "unit": "%"}, {"measurement": "Population Pyknosed Nuclei (%)", "setting": "[2]; [6]", "value": 63, "unit": "%"}, {"measurement": "Population Tubulin-Different-Phenotype (%)", "setting": "[2]; [6]", "value": 90, "unit": "%"}, {"measurement": "Total Cell Count", "setting": "[2]; [6]", "value": 218}, {"measurement": "Population Apoptotic (%)", "setting": "[2]; [7]", "value": "28% and 21%"}, {"measurement": "Population Fragmented Nuclei (%)", "setting": "[2]; [7]", "value": "11% and 14%"}, {"measurement": "Population Healthy Nuclei (%)", "setting": "[2]; [7]", "value": "65% and 77%"}, {"measurement": "Population Hoechst High Intensity Objects (%)", "setting": "[2]; [7]", "value": "10% and 5%"}, {"measurement": "Population Mitotic Cells (%)", "setting": "[2]; [7]", "value": "71% and 78%"}, {"measurement": "Population Normal (%)", "setting": "[2]; [7]", "value": "89% and 94%"}, {"measurement": "Total Cell Count", "setting": "[2]; [7]", "value": "699 and 659"}, {"measurement": "Population Apoptotic (%)", "setting": "[2]; [8]", "value": "8% and 3%"}, {"measurement": "Population Healthy Nuclei (%)", "setting": "[2]; [8]", "value": 74, "unit": "%"}, {"measurement": "Population Hoechst High Intensity Objects (%)", "setting": "[2]; [8]", "value": "2% and 3%"}, {"measurement": "Population Mitotic Cells (%)", "setting": "[2]; [8]", "value": "91% and 96%"}, {"measurement": "Population Normal (%)", "setting": "[2]; [8]", "value": "97% and 96%"}, {"measurement": "Total Cell Count", "setting": "[2]; [8]", "value": "1013 and 3002"}, {"measurement": "Population Apoptotic (%)", "setting": "[2]; [9]", "value": 69, "unit": "%"}, {"measurement": "Population Fragmented Nuclei (%)", "setting": "[2]; [9]", "value": 20, "unit": "%"}, {"measurement": "Population Healthy Nuclei (%)", "setting": "[2]; [9]", "value": 19, "unit": "%"}, {"measurement": "Population Hoechst High Intensity Objects (%)", "setting": "[2]; [9]", "value": 23, "unit": "%"}, {"measurement": "Population Membrane Permeable-Phenotype (%)", "setting": "[2]; [9]", "value": 0, "unit": "%"}, {"measurement": "Population Mitochondria Different-Phenotype (%)", "setting": "[2]; [9]", "value": 94, "unit": "%"}, {"measurement": "Population Mitotic Cells (%)", "setting": "[2]; [9]", "value": 30, "unit": "%"}, {"measurement": "Population Normal (%)", "setting": "[2]; [9]", "value": 76, "unit": "%"}, {"measurement": "Population Pyknosed Nuclei (%)", "setting": "[2]; [9]", "value": 60, "unit": "%"}, {"measurement": "Population Tubulin-Different-Phenotype (%)", "setting": "[2]; [9]", "value": 94, "unit": "%"}, {"measurement": "Total Cell Count", "setting": "[2]; [9]", "value": 260}, {"measurement": "Population Apoptotic (%)", "setting": "[2]; [10]", "value": 43, "unit": "%"}, {"measurement": "Population Fragmented Nuclei (%)", "setting": "[2]; [10]", "value": 2, "unit": "%"}, {"measurement": "Population Healthy Nuclei (%)", "setting": "[2]; [10]", "value": 31, "unit": "%"}, {"measurement": "Population Hoechst High Intensity Objects (%)", "setting": "[2]; [10]", "value": 4, "unit": "%"}, {"measurement": "Population Membrane Permeable-Phenotype (%)", "setting": "[2]; [10]", "value": 16, "unit": "%"}, {"measurement": "Population Mitochondria Different-Phenotype (%)", "setting": "[2]; [10]", "value": 75, "unit": "%"}, {"measurement": "Population Mitotic Cells (%)", "setting": "[2]; [10]", "value": 56, "unit": "%"}, {"measurement": "Population Normal (%)", "setting": "[2]; [10]", "value": 95, "unit": "%"}, {"measurement": "Population Pyknosed Nuclei (%)", "setting": "[2]; [10]", "value": 66, "unit": "%"}, {"measurement": "Population Tubulin-Different-Phenotype (%)", "setting": "[2]; [10]", "value": 90, "unit": "%"}, {"measurement": "Total Cell Count", "setting": "[2]; [10]", "value": 222}, {"measurement": "Population Apoptotic (%)", "setting": "[2]; [11]", "value": 70, "unit": "%"}, {"measurement": "Population Fragmented Nuclei (%)", "setting": "[2]; [11]", "value": 26, "unit": "%"}, {"measurement": "Population Healthy Nuclei (%)", "setting": "[2]; [11]", "value": 16, "unit": "%"}, {"measurement": "Population Hoechst High Intensity Objects (%)", "setting": "[2]; [11]", "value": 23, "unit": "%"}, {"measurement": "Population Membrane Permeable-Phenotype (%)", "setting": "[2]; [11]", "value": 3, "unit": "%"}, {"measurement": "Population Mitochondria Different-Phenotype (%)", "setting": "[2]; [11]", "value": 96, "unit": "%"}, {"measurement": "Population Mitotic Cells (%)", "setting": "[2]; [11]", "value": 29, "unit": "%"}, {"measurement": "Population Normal (%)", "setting": "[2]; [11]", "value": 76, "unit": "%"}, {"measurement": "Population Pyknosed Nuclei (%)", "setting": "[2]; [11]", "value": 57, "unit": "%"}, {"measurement": "Population Tubulin-Different-Phenotype (%)", "setting": "[2]; [11]", "value": 93, "unit": "%"}, {"measurement": "Total Cell Count", "setting": "[2]; [11]", "value": 268}, {"measurement": "Population Apoptotic (%)", "setting": "[2]; [12]", "value": 48, "unit": "%"}, {"measurement": "Population Fragmented Nuclei (%)", "setting": "[2]; [12]", "value": 4, "unit": "%"}, {"measurement": "Population Healthy Nuclei (%)", "setting": "[2]; [12]", "value": 64, "unit": "%"}, {"measurement": "Population Hoechst High Intensity Objects (%)", "setting": "[2]; [12]", "value": 5, "unit": "%"}, {"measurement": "Population Membrane Permeable-Phenotype (%)", "setting": "[2]; [12]", "value": 19, "unit": "%"}, {"measurement": "Population Mitochondria Different-Phenotype (%)", "setting": "[2]; [12]", "value": 66, "unit": "%"}, {"measurement": "Population Mitotic Cells (%)", "setting": "[2]; [12]", "value": 51, "unit": "%"}, {"measurement": "Population Normal (%)", "setting": "[2]; [12]", "value": 94, "unit": "%"}, {"measurement": "Population Pyknosed Nuclei (%)", "setting": "[2]; [12]", "value": 31, "unit": "%"}, {"measurement": "Population Tubulin-Different-Phenotype (%)", "setting": "[2]; [12]", "value": 90, "unit": "%"}, {"measurement": "Total Cell Count", "setting": "[2]; [12]", "value": 272}]}
